The entries come from a sample that favours hits as a whole.
IDH1 mut inh: IDH1 R132H (human) inhibition. inhibition, % at 10 µM. 0.18% of 70,000 active. IDH1 R132H reductase, diaphorase/resazurin fluorescence, 60 min. AID 624101; in the data active means inhibition above about 34%; inconclusive means no clear call, values can overlap the other calls; inactive means below about 11%;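 further: 0% = DMSO and 100% = no enzyme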
T cruzi growth-1: inhibitors of T. cruzi proliferation. T. cruzi beta-gal in NIH3T3, GalScreen luminescence, 90 h. 5.9% of 77,000 active. inhibition, % at 8.34 µM;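 active means mean inhibition above about 93%, with at least 55% of replicates each passing it, limit read from the data, passing the limit was not always enough; inconclusive means only one of those two conditions holds; inactive means neither condition holds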
GASC1 inh: blocks human GASC-1 (KDM4C) demethylase activity; Q9H3R0; GST-KDM4C 2-372, H3K9me3 peptide, LANCE TR-FRET; inhibition, % at 12.5 µM; 0.15% of 96,000 active; AID 720574;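 active means mean replicate inhibition above about 25%, with at least 55% of replicates also reaching it, limit read from the data, passing the limit was not always enough; inconclusive means only one of those two conditions met; inactive means neither condition met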
Target sequence (Q9H3R0 2-372 limits assumed): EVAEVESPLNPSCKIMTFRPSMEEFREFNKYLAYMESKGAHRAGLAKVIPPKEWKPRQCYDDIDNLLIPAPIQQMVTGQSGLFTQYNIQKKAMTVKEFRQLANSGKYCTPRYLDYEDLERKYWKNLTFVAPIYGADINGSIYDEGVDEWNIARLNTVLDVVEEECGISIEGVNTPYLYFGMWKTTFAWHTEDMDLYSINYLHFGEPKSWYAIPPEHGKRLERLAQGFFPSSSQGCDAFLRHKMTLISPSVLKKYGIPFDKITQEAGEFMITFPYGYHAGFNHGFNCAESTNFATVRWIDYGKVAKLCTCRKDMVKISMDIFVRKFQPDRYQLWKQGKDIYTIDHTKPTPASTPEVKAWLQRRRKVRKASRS
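Assay system: GST-GASC-1 enzyme fragment 2-372 | Amount: 10 nM enzyme | Medium: HEPES buffer, pH 7.5, plus ascorbate | Reagent: H3K9me3 peptide substrate, Fe(II), 2-oxoglutarate | Doses: Single-point compound screen | Incubation: 30 min demethylation and 1 h detection at room temperature | Measured by: LANCE TR-FRET, excitation 340 nm, emissions 618 and 671 nm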
T cruzi growth-2: inhibitors of T. cruzi proliferation. T. cruzi beta-gal in NIH3T3, GalScreen luminescence, 90 h. inhibition, % at 8.35 µM. shares compounds with T cruzi growth-1. 72% of 5,600 active. AID 651739;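 active means mean replicate inhibition above about 95% and at least 55% of replicates individually reaching it, limit read from the data; inconclusive means only one of the two criteria is met; inactive means neither criterion is met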
T cruzi growth-3: Trypanosoma cruzi proliferation inhibition. 21% of 5,600 active. AID 651740. shares compounds with T cruzi growth-1. inhibition, % at 2.09 µM. T. cruzi beta-gal in NIH3T3, GalScreen luminescence, 90 h;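 active means mean inhibition above about 95%, with at least 55% of replicates also reaching it, limit read from the data; inconclusive means meets just one of the two conditions; inactive means meets neither condition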;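 further: plate controls were neutral control median for no effect and positive control median for full effect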
3T3 cytotox: cytotoxicity in mouse NIH/3T3 fibroblasts; shares compounds with T cruzi growth-1; NIH/3T3 viability, CellTiter-Glo ATP luminescence, 90 h; cytotoxicity (signal decrease), % at 8.35 µM; 14% of 5,600 active;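 active means mean signal decrease across replicates above about 35% based on untreated-well scatter, with enough replicates individually passing, limit read from the data; inconclusive means no rule stated though some were filed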;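 further: 0% = median of neutral control wells and 100% = median of positive control wells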
3T3 cytotox 2: NIH/3T3 (mouse) viability loss | shares compounds with T cruzi growth-1 | NIH/3T3 viability, CellTiter-Glo ATP luminescence, 90 h | inhibition, % at 24.9 µM | 56% of 5,600 active | AID 651744;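 active means mean loss of cell viability signal at or above a set limit, and enough replicates individually reaching it; inconclusive means meets only the mean limit or only the replicate share; inactive means meets neither condition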;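 further: 0% = median of neutral control wells and 100% = median of positive control wells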
* marks the source's active call; other numbers are inactive results; ? = inconclusive; . = no result given.

SMILES	IDH1 mut inh	T cruzi growth-1	GASC1 inh	T cruzi growth-2	T cruzi growth-3	3T3 cytotox	3T3 cytotox 2
C[C@H](CO)N1C[C@H](C)[C@H](CN(C)C(=O)Nc2ccc(F)cc2)Oc2c(NC(=O)c3ccc(-c4nccs4)cc3)cccc2C1=O	.	.	-1.1	.	.	.	.
N#C[C@H]1[C@H](c2ccc(C#Cc3ccc(F)cc3)cc2)[C@@H](CO)N1C(=O)C1CCC1	.	92.9	-0.2	.	.	.	.
O=C(C[C@@H]1C[C@H]2c3cc(NC(=O)C4CCOCC4)ccc3O[C@H]2[C@H](CO)O1)NCc1ccc(Oc2ccccc2)cc1	0.0	142.0*	-0.2	-3.1	7.4	2.3	-6.0
CO[C@@H]1CN(C)C(=O)c2cc(NC(=O)c3ccccc3F)ccc2OC[C@H](C)N(C(=O)c2ccccc2F)C[C@@H]1C	0.3	102.2*	0.6	76.3	-3.6	-7.9	39.8*
CN(C)C(=O)[C@H]1[C@H](CO)[C@H]2Cn3c(ccc(C4=CCCC4)c3=O)[C@@H]1N2CC1CCOCC1	.	-58.9	1.0	.	.	.	.
C[C@@H]1CCCCO[C@H](CN(C)C(=O)Nc2ccccc2)[C@H](C)CN([C@@H](C)CO)C(=O)c2cc(NC(=O)Cc3ccccc3)ccc2O1	0.1	39.5	-1.0	.	.	.	.
CCC1(C)Cc2ccccc2-c2nc3[nH]nc(SCC(=O)Nc4ccc(OC)c(Cl)c4)n3c(=O)c21 (stereo unspecified)	-0.3	.	.	.	.	.	.
COc1ccc(OC)c(NC(=O)Cn2cnc3sc(C)c(-c4ccc(Cl)cc4)c3c2=O)c1	-0.2	.	.	.	.	.	.
COc1ccc(NC(=O)N(C)C[C@H]2OCCCC[C@@H](C)Oc3ccc(NC(=O)Nc4ccc(C(F)(F)F)cc4)cc3C(=O)N([C@H](C)CO)C[C@@H]2C)cc1	1.1	108.4*	0.1	111.2*	106.0*	-1.9	25.6*
CCCC#Cc1ccc2c(c1)O[C@H](CN(C)C(=O)c1ccncc1)[C@@H](C)CN([C@@H](C)CO)S2(=O)=O	6.7	80.1	-2.9	.	.	.	.
O=C(NC[C@H]1N[C@@H](CO)[C@H]1c1ccc(-c2ccccc2)cc1)c1ccccc1F	.	75.5	-3.4	.	.	.	.
CC(C)CC#Cc1ccc2c(c1)O[C@@H](CN(C)Cc1ccccc1F)[C@@H](C)CN([C@H](C)CO)S2(=O)=O	-1.7	?	10.2	97.1*	108.4*	0.4	104.9*
COc1ccccc1NC(=O)C1=C(C)Nc2ncnn2C1c1ccc(C(=O)O)cc1 (stereo unspecified)	0.4	.	.	.	.	.	.
COc1ccc(S(=O)(=O)Nc2ccc3c(c2)C(=O)N([C@@H](C)CO)C[C@@H](C)[C@@H](CN(C)Cc2ccc4c(c2)OCO4)OCCCC[C@@H](C)O3)cc1	0.6	87.5	-2.0	.	.	.	.
CC(C)CC#Cc1ccc2c(c1)O[C@@H](CN(C)C(=O)Cc1ccncc1)[C@@H](C)CN([C@@H](C)CO)S2(=O)=O	1.9	?	0.9	103.0*	71.7	12.3	75.1*
C[C@H]1CCCCO[C@@H](CN(C)C(=O)Nc2ccccc2)[C@@H](C)CN([C@@H](C)CO)C(=O)c2cc(NC(=O)Nc3ccccc3)ccc2O1	0.2	?	-0.5	110.4*	10.1	-6.4	18.4
O=C(CCCC(=O)Nc1ccc2ccccc2c1)Nc1ccc2ccccc2c1	0.3	.	.	.	.	.	.
CCN(CC)CCSc1nnc2c3cc(C)ccc3n(C)c2n1	0.1	.	.	.	.	.	.
C[C@H]1CN([C@@H](C)CO)S(=O)(=O)c2ccc(-c3cccc(C#N)c3)cc2O[C@H]1CN(C)C(=O)c1ccc(F)cc1	-2.1	103.3*	0.9	88.6	43.9	30.0	78.2*
COc1ccccc1C#Cc1ccc2c(c1)O[C@H](CN(C)Cc1ccncc1)[C@H](C)CN([C@@H](C)CO)S2(=O)=O	3.6	130.2	1.9	.	.	.	.
COc1ccc(OC)c(NC(=O)CN2CCC(C(N)=O)(N3CCCCC3)CC2)c1	-0.1	.	.	.	.	.	.
C[C@@H]1CCCCO[C@@H](CN(C)C(=O)NC2CCCCC2)[C@@H](C)CN([C@H](C)CO)C(=O)c2cc(NS(=O)(=O)c3ccccc3)ccc2O1	.	80.0	-0.4	.	.	.	.
COC(=O)CCCCCCC(=O)N/N=C/c1ccc(N(C)C)cc1	-0.7	.	.	.	.	.	.
C=C(C(=O)O[C@@H]1O[C@H](CO)[C@@H](O)[C@H](O)[C@H]1O)[C@@H]1CC[C@@]2(C)C[C@H](O)C[C@@](C)(O)C2C1 (stereo partly specified)	0.2	.	.	.	.	.	.
